This note sets out measurements from ChEMBL document CHEMBL4321877, “Development of Novel N-hydroxypyridone Derivatives as Potential Anti-Ischemic Stroke Agents” (J Med Chem, 2020).

For one series, the system named is HT-22. Briefly: Neuroprotective activity against glutamate-induced cell death in mouse HT22 cells assessed as increase in cell viability up to 4 uM preincubated for 2 hrs followed by glutamate-challenge and measured after 24 hrs by MTT assay. It counts as functional, cell-based. The procedure, abridged:
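HT22 mouse hippocampal cells (DMEM, 10% FBS) seeded 5×10^4 cells/ml and grown 12 h. Compound added for 2 h, then 10 mM L-glutamic acid hydrochloride for 24 h. Viability by MTT at 490 nm as % of control; mean ± SD, n = 3.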

Series [1] relates to Rattus norvegicus. Nature of the series: Neuroprotective activity in Sprague-Dawley rat model of middle cerebral artery occlusion-induced ischemia-reperfusion injury assessed as reduction in disease severity score at 1 mg/kg, iv measured 24 hrs post-reperfusion. Format: functional, organism-based. The gist of the method:
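Male Sprague-Dawley rats anesthetized with chloral hydrate (400 mg/kg i.p.); left MCA occluded by intraluminal nylon suture for 2 h, then withdrawn. Compound in 0.9% saline given by tail vein immediately after reperfusion; body temperature held at 37.0 ± 0.5 °C. mNSS scored 24 h later; n = 15–18, mean ± SEM.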

For series [2], the system named is SH-SY5Y. Briefly: Neuroprotective activity against oxygen-glucose deprivation-induced apoptosis in human SH-SY5Y cells assessed as early apoptotic cells at 4 uM preincubated for 2 hrs followed by OGD-challenge and measured after 24 hrs by Annexin V-FITC/propidium iodide staining-based flow cytometric method (reference value: 17.1%). It counts as functional. (In general: In flow cytometry, cells or beads pass a laser one at a time.)

Series [3] in a line: Solubility of the compound in […] incubated for 24 hrs by HPLC analysis. It counts as physicochemical.
For series [4], the target named is Voltage-gated inwardly rectifying potassium channel KCNH2 (Homo sapiens, UniProt Q12809). Nature of the series: Inhibition of human ERG stably expressed in CHO cells at -80 mV by automated Qpatch electrophysiological assay. Format: cell-based. For orientation: In patch-clamp work, channel activity is measured electrically.
Sequence of Voltage-gated inwardly rectifying potassium channel KCNH2 (Q12809 whole entry, the tested form may be a part): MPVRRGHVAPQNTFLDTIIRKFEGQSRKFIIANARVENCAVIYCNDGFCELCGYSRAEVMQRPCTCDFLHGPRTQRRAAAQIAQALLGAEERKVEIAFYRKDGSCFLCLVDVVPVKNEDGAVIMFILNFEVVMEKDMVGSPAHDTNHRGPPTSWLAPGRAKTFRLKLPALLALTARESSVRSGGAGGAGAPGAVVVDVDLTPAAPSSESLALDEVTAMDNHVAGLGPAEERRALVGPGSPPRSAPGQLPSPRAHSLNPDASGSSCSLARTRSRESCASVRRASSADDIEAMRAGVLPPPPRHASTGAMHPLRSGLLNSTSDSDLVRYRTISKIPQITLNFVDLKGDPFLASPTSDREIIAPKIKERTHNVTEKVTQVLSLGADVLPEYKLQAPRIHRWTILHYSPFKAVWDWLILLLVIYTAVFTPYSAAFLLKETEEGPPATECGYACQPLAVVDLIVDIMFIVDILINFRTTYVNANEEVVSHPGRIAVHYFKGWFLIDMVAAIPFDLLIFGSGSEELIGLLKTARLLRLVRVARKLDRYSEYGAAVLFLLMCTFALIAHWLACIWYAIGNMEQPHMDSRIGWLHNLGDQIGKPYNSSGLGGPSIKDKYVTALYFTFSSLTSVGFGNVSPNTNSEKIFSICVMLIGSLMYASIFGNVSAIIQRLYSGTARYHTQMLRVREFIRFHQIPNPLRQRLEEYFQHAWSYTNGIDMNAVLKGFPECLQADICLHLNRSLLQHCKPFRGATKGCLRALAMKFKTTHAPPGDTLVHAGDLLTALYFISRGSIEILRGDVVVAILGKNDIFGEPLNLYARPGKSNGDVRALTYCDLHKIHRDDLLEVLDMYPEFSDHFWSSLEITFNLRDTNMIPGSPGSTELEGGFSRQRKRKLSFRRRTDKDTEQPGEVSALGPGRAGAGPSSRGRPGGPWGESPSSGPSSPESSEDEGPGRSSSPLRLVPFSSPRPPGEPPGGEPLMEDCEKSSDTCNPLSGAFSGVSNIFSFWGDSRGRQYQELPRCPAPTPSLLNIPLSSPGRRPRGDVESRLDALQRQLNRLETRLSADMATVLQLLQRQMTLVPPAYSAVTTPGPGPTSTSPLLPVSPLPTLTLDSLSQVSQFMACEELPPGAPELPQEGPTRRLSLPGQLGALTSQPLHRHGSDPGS
Series [5] relates to Rattus norvegicus. Briefly: Neuroprotective activity in iv dosed Sprague-Dawley rat model of middle cerebral artery occlusion-induced ischemia-reperfusion injury assessed as concentration required to reduce infarction volume to < 26% by TTC staining based assay. It counts as functional. The gist of the method:
(§1)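 Male Sprague-Dawley rats under chloral hydrate (400 mg/kg, i.p.); nylon monofilament through the left internal carotid artery occluded the MCA origin for 2 h, then was withdrawn for reperfusion. Drug in 0.9% saline was injected via the tail vein immediately after reperfusion. After 24 h, 2 mm coronal sections were stained with 1% TTC at 37 °C for 15 min and fixed in 4% paraformaldehyde. Infarct % = (normal hemisphere − non-infarcted ischemic hemisphere)/normal hemisphere ×100. n=15-18, mean ± SEM.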

In series [6] the test system is SH-SY5Y. Nature of the series: Cytotoxicity against human SH-SY5Y cells assessed as reduction in cell viability measured after 24 hrs by MTT assay. It counts as cell-based. The procedure, abridged: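 SH-SY5Y cells (1:1 MEM/F12, 10% FBS) seeded 3 × 10^4 cells/well, grown 24 h, then exposed without insult for 24 h to 1.56–100 µM or to 1 and 10 µM (DMSO stock diluted in medium). MTT read at 490 nm; viability as % of untreated control.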
For orientation: Formazan colour is commonly taken as a measure of viable cells.

The subject of series [7] is SH-SY5Y. Briefly: Neuroprotective activity against oxygen-glucose deprivation-induced morphological changes in human SH-SY5Y cells assessed as increase in cell number added immediately before OGD-challenge and measured after 24 hrs by microscopic analysis.
Series [8] concerns SH-SY5Y. Briefly: Neuroprotective activity against oxygen-glucose deprivation-induced morphological changes in human SH-SY5Y cells assessed as suppression of cell shrinkage […] and measured after 24 hrs by microscopic analysis. Format: functional, cell-based.
Series [9] relates to SH-SY5Y. Briefly: Neuroprotective activity against oxygen-glucose deprivation-induced apoptosis in human SH-SY5Y cells assessed as necrotic cells at 4 uM preincubated for 2 hrs followed by OGD-challenge and measured after 24 hrs by Annexin V-FITC/propidium iodide staining-based flow cytometric method (reference value: 6.46%). It counts as functional.
The test system of series [10] is SH-SY5Y. Nature of the series: Neuroprotective activity against oxygen-glucose deprivation-induced morphological changes in human SH-SY5Y cells assessed as suppression of bright cell body appearance preincubated for 2 hrs followed by OGD-challenge and measured after 24 hrs by microscopic analysis. It counts as functional, cell-based. The gist of the method:
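SH-SY5Y cells treated immediately before 2 h OGD (glucose/serum-free, hypoxia chamber, 37 °C), then reoxygenated; morphology (neurites, cell body, cell number) inspected by light microscopy 24 h after insult.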

The subject of a further series is MRC5. Nature of the series: Cytotoxicity against human MRC5 cells assessed as reduction in cell viability measured after 72 hrs by CCK8 assay. It counts as cell-based. As to conditions: MRC5, 72 h. The procedure, abridged: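 MRC-5 cells grown in MEM with 10% FBS, NEAA, 5% CO2 at 37 °C; seeded 7000 cells/well, treated at several concentrations for 72 h. Viability by CCK-8 absorbance at 450 nm, expressed as % of vehicle-treated cells; IC50 reported as mean ± SD.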

In series [11] the test system is SH-SY5Y. Briefly: Neuroprotective activity against oxygen-glucose deprivation-induced apoptosis in human SH-SY5Y cells assessed as viable cells at 4 uM preincubated for 2 hrs followed by OGD-challenge and measured after 24 hrs by Annexin V-FITC/propidium iodide staining-based flow cytometric method (reference value: 48.2%). It counts as functional. The conditions noted are these: read-out: Activity.

Series [12] relates to Rattus norvegicus. Nature of the series: Neuroprotective activity in Sprague-Dawley rat model of middle cerebral artery occlusion-induced ischemia-reperfusion injury assessed as infarction volume at 1 mg/kg, iv by TTC staining based assay (reference value: 39%). Format: functional. The gist of the method: as §1
Series [13] relates to SH-SY5Y. Briefly: Neuroprotective activity against oxygen-glucose deprivation-induced apoptosis in human SH-SY5Y cells assessed as late apoptotic cells at 4 uM preincubated for 2 hrs followed by OGD-challenge and measured after 24 hrs by Annexin V-FITC/propidium iodide staining-based flow cytometric method (reference value: 28.2%). It counts as functional.
Series [14] deals with SH-SY5Y. Briefly: Neuroprotective activity against oxygen-glucose deprivation-induced morphological changes in human SH-SY5Y cells assessed as suppression of neurite disappearance […] and measured after 24 hrs by microscopic analysis. Format: functional, cell-based.
Series [15] has as its system Rattus norvegicus. Briefly: Neuroprotective activity in Sprague-Dawley rat model of middle cerebral artery occlusion-induced ischemia-reperfusion injury assessed as infarction volume at 0.3 mg/kg, iv by TTC staining based assay (reference value: 39%). Format: functional. The gist of the method:
as §1

The test system of series [16] is SH-SY5Y. Briefly: Neuroprotective activity against H2O2-induced cell death in human SH-SY5Y cells assessed as cell viability at 1 to 4 uM preincubated for 2 hrs followed by H2O2-challenge by MTT assay (reference value: 45.73%). Format: functional.
Series [17] in a line: Half life in mouse liver microsomes at 1 uM in presence of NADPH by LC-MS/MS analysis. It counts as ADME, Microsome.
The subject of series [18] is Rattus norvegicus. Nature of the series: Neuroprotective activity in Sprague-Dawley rat model of middle cerebral artery occlusion-induced ischemia-reperfusion injury assessed as infarction volume at 3 mg/kg, iv by TTC staining based assay (reference value: 39%). Format: functional. The gist of the method: as §1

pIC50: −log10 of the molar value. Activity calls are given as the source filed them. The calls are words filed in the database; no cut-off is given here. Some results are limits rather than exact numbers.

With `Cc1cc([C@@H]2C[C@@H]3CC[C@H]2C3)n(O)c(=O)c1.NCCO`, the outcome in the series on HT-22, in the series on Rattus norvegicus [1], with SH-SY5Y [7], with SH-SY5Y [8], in the series on SH-SY5Y [10] and in the series on SH-SY5Y [14] was Active. The Activity in the series with SH-SY5Y [2] came out at 9.36%; in the series on Rattus norvegicus [5], 0.3 mg/kg; in the series on SH-SY5Y [9] it was 4.87%; with Rattus norvegicus [12], 23%; with SH-SY5Y [13], 16%; with Rattus norvegicus [15] it was 25%. Also, the Activity result in the series with SH-SY5Y [16] is “<=80%”. In addition, in series [3], the concentration in solution (solubility at 24 h) was 10.9 mg/mL. The negative logarithm of the IC50 (pIC50) (in general, the negative decadic logarithm of the IC50, by convention in mol/L) in series [4] was less than 4.40; with SH-SY5Y [6], less than 4.00; in the series with MRC5, 4.63. In the series on SH-SY5Y [11], the viability at 4 µM was 69.8%. Further, the half-life (usually the time in which the quantity being followed falls by half) at 1 µM in series [17] amounted to 1.53 h.
As for `Cc1cc(C2CCCCC2)n(O)c(=O)c1.NCCO` [CICLOPIROX OLAMINE], the solubility – broadly, the dissolved amount per volume that the medium holds – in series [3] (buffer, 24 h) came out at 6.82 mg/mL. The negative-log IC50 (pIC50) is less than 4.40 in series [4], less than 4.00 in the series with SH-SY5Y [6] and 4.63 in the series with MRC5. For the same compound, the Activity in the series with Rattus norvegicus [5] is 3 mg/kg; with Rattus norvegicus [18], 26%; in the series with SH-SY5Y [16] it was “<=80%”. The half-life at 1 µM in series [17] was determined as 0.886 h.
